# ABCG2 block: blocks JC-1 efflux by human ABCG2 transporter | Q9UNQ0 | IgMXP3 cells, flow cytometry | inhibition, % at 6.6 µM | actives 0.1% (n = 190,000) | AID 1325;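 active = inhibition above 80%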;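 note: 0% = DMSO and 100% = nicardipine control wells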
#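 Test system: IgMXP3 (ABCG2) plus far-red-tagged CCRF-Adr (ABCB1) cells / Amount: 3 million cells/mL in well / Reagent: JC-1 transporter substrate / Timing: 10 min compound exposure, 25 °C / Signal: flow cytometry, 530 nm JC-1 signal / Read-out: percent efflux inhibition, scaled nicardipine 100% to DMSO 0% / Benchmarks: nicardipine as high control, DMSO as low control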
# HSV replic up: HSV replication enhancement; HSV replication augmentation in cells, fold increase; maximum fold increase; actives 0.005% (n = 220,000); AID 1956; in the data active = maximum fold increase above about 1.5; inconclusive = no clear call, values can overlap the other calls; tested in PC3 cells
# ABCB1 inh: human ABCB1 inhibition, ABCG2 as counter-screen | CCRF-Adr cells, JC-1 efflux, flow cytometry | inhibition, % at 6.6 µM | actives 0.067% (n = 190,000); in the data active = inhibition above about 40%;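 note: 0% = vehicle and 100% = reference inhibitor; higher value means more JC-1 retained so stronger ABCB1 efflux block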
# HMGR II inh: E. faecalis class II HMG-CoA reductase inhibition; purified E. faecalis HMGR, NADPH absorbance 340 nm kinetic; actives 0.41% (n = 190,000); inhibition, % at 10 µM;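 active = inhibition above a set limit, the median over all tested compounds plus 3 SD, cut at about 9.5% in these data; inconclusive = no clear call, values can overlap the other calls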;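 note: enzyme runs in reverse so mevalonate oxidation gives rising NADPH absorbance; 0% = complete reaction with DMSO and 100% = background rate lacking mevalonate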
# ABCB1 confirm: inhibits human ABCB1 efflux, confirmed at single point | shares compounds with ABCG2 block | CCRF-Adr cells, JC-1 efflux, flow cytometry | inhibition, % at 6.6 µM | actives 7% (n = 270) | AID 1451;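 active = inhibition of pump activity above 50%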;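 note: 0% = DMSO and 100% = nicardipine full pump inhibition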
# ABCG2 single pt: confirmation of human ABCG2 transporter inhibitors, ABCB1 counter-screen | shares compounds with ABCG2 block | IgMXP3 cells, JC-1 efflux, flow cytometry | inhibition, % at 6.6 µM | actives 6% (n = 270);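 active = inhibition above 50%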;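 note: 0% = DMSO wells and 100% = nicardipine pump inhibitor wells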
# IgMXP3 autofluor: compound fluoresces at 488/530 nm in IgMXP3 cells; shares compounds with ABCG2 block; compound autofluorescence 488/530 nm, flow; hits give high values; fluorescence at 6.6 µM; actives 30% (n = 270); AID 1480;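 active = fluorescence in ABCG2-expressing cells above the plate's control-well mean plus 3 SD, cut at about 15 in these data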;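 note: median cell fluorescence with compound minus that of DMSO-treated control cells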
# CCRF-Adr fluor: CCRF-Adr autofluorescence flag for ABCB1 confirmation | shares compounds with ABCG2 block | CCRF-Adr cells, compound autofluorescence 488/530 nm, flow cytometry; hits give high values | fluorescence at 6.6 µM | actives 30% (n = 270) | AID 1483;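 active = fluorescence beyond the plate control mean plus 3 SD, with a fluorescence-to-maximum score over 2, cut at about 25 in these data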
# * hit, by the source's call; i = inactive; ? = inconclusive; nt = no result shown; + = active, no number. In the library only some 0.49% were active in any assay of this set; here they are far more common.
SMILES,ABCG2 block,HSV replic up,ABCB1 inh,HMGR II inh,ABCB1 confirm,ABCG2 single pt,IgMXP3 autofluor,CCRF-Adr fluor
O=C1NC(c2ccc(-c3ccccc3[N+](=O)[O-])o2)C(C(=O)c2ccc(F)cc2)C(O)(C(F)(F)F)N1 (centres undefined),88.4*,i,1.4,-7.8,9.4,20.5,14.7*,12.8
O=C(Nc1ccc(C(=O)O)cc1)Nc1ccc(F)cc1F,190.4*,i,51.1*,-6.1,0.7,0.9,1.41,-1.89
O=[N+]([O-])c1ccccc1-c1nc(-c2ccc(Br)o2)no1,90.3*,i,1.7,-4.0,1.6,28.2,-0.34,0.61
CC(C)C(NS(=O)(=O)c1ccccc1)C(=O)OCc1cc([N+](=O)[O-])cc2c1OCOC2 (centres undefined),89.4*,i,2.5,-4.8,1.3,10.3,1.66,-0.99
CCN1CCN(C2=CC3=CC(=C(C#N)C#N)CCC3CC2)CC1 (centres undefined),55.4,?,69.6*,-3.6,23.4,45.5,34.7*,92.9*
CC(=O)Nc1ccc(S(=O)(=O)N[C@@H](C)C(=O)OCc2cc([N+](=O)[O-])cc3c2OCOC3)cc1,nt,i,nt,nt,nt,nt,nt,nt
CN(C)c1nc(OCCNC(=O)COc2ccc(Cl)cc2Cl)nc(N(C)C)n1,28.0,i,61.1*,-0.7,36.9,40.8,-2.29,-5.09
NS(=O)(=O)c1cccc(NC(=O)Cn2cc(C(F)(F)F)cc(Cl)c2=O)c1,nt,i,nt,nt,nt,nt,nt,nt
COc1ccc(NC(=O)c2ccc(OCc3c(C)noc3C)c(OC)c2)cn1,12.4,i,0.4,0.2,nt,nt,nt,nt
Cc1ccccc1CN1CCc2c(OCC(=O)N3CCCc4ccccc43)cccc2C1=O,51.8,i,47.4*,-8.4,28.8,36.2,21.6*,12.9
O=C1S/C(=C/c2ccc(N3CCOCC3)o2)C(=O)N1Cc1ccc(F)cc1,111.4*,?,6.8,4.3,4.5,-10.3,196*,40.6*
CC(C)c1ccc(/C=C/C(=O)CCC(=O)O)cc1,-0.5,nt,-0.4,3.1,nt,nt,nt,nt
COc1ccc(OC)c(/C=C/C(=O)NCCc2nc3ccccc3[nH]2)c1,nt,i,nt,nt,nt,nt,nt,nt
COc1ccc(CCNc2ccc(C(CC(N)=O)NC(=O)Cc3ccc(Br)cc3)cc2[N+](=O)[O-])cc1 (centres undefined),nt,i,nt,nt,nt,nt,nt,nt
COc1ccc(Cl)cc1NC(=O)CN(C)CC(=O)Nc1ccc(C)cc1Br,29.8,i,6.2,2.3,nt,nt,nt,nt
CCOc1ccc(OCC)c(NC(=O)CN2CCN(c3ccc(C)cc3C)CC2)c1,80.9*,nt,2.7,0.7,10.6,31.8,8.76,-1.84
CC(C)C[C@H](NC(=O)c1ccc(OC2CCN(C(=O)C3CC3)CC2)cc1)C(N)=O,9.2,i,0.9,-4.9,nt,nt,nt,nt
CCOC(=O)N1CCN(CC(=O)Nc2cc(OCC)ccc2OCC)CC1,29.5,i,1.0,-3.9,nt,nt,nt,nt
Cc1cc(N=Nc2ccc(C)c(N=Nc3cc(C)c(N)cc3N)c2)c(N)cc1N,nt,i,nt,nt,nt,nt,nt,nt
Clc1cccc(Cl)c1-c1noc(CN2CCOCC2)n1,nt,i,nt,nt,nt,nt,nt,nt
Cc1cc(NC(=O)CCCC(=O)N(CC(=O)NC2CCCCC2)c2ccccc2)no1,8.2,i,1.1,-1.1,nt,nt,nt,nt
COc1cc(C(=O)NC(CCSC)C(=O)OCc2cc([N+](=O)[O-])cc3c2OCOC3)cc(OC)c1OC (centres undefined),24.7,i,58.4*,-3.0,20.5,12.9,1.91,0.01
CC(=O)Nc1ccc(C(=O)OCC(=O)c2cccc([N+](=O)[O-])c2)cc1,81.7*,i,0.4,-3.1,-0.3,45.8,-1.59,-4.84
Cc1ccc(C(=O)NCC(=O)OCC(=O)NC2CCCC(C)C2C)s1 (centres undefined),0.5,i,0.2,-5.5,nt,nt,nt,nt
